Screening data as filed in PubChem.
hERG rescue: hERG rescue from dofetilide block, primary screen, cell-based, CHO-hERG, FluxOR thallium flux, dofetilide IC70. Voltage-gated inwardly rectifying potassium channel KCNH2 (Homo sapiens), Q12809. activation (rescue from dofetilide block), less the hit threshold, % at 10 µM. actives 0.51% (n = 310,000). dofetilide IC70 present;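 active = activation above the mean of controls blocked by dofetilide plus 5 SD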;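 note: thallium influx through hERG after potassium depolarization seen as dye fluorescence rise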
KCNK3 inh: human KCNK3 channel inhibitors, primary screen, CHO cells, FluxOR thallium flux, B-score; AID 602410, 2012; Potassium channel subfamily K member 3 (Homo sapiens), O14649; FluxOR fluorescence; active compounds read low; B-score at 10 µM; actives 0.84% (n = 340,000);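 active = B-score under library mean minus 4 SD, starting fluorescence ratio at most library mean plus 5 SD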;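 note: more negative B-score means stronger inhibition of thallium flux through KCNK3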
KCNQ1 act: potentiators or activators of KCNQ1 channel, primary screen, cell-based, thallium flux, high-throughput; actives 0.35% (n = 310,000); B-score at 10 µM; CHO-K1 KCNQ1, thallium flux FluxOR fluorescence; active compounds read high; AID 2648, 2010;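 active = fluorescence ratio B-score, a plate-corrected score, at least three library SD, with initial intensity B-score within 5 SD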
Target sequence (P51787 whole entry, looked up): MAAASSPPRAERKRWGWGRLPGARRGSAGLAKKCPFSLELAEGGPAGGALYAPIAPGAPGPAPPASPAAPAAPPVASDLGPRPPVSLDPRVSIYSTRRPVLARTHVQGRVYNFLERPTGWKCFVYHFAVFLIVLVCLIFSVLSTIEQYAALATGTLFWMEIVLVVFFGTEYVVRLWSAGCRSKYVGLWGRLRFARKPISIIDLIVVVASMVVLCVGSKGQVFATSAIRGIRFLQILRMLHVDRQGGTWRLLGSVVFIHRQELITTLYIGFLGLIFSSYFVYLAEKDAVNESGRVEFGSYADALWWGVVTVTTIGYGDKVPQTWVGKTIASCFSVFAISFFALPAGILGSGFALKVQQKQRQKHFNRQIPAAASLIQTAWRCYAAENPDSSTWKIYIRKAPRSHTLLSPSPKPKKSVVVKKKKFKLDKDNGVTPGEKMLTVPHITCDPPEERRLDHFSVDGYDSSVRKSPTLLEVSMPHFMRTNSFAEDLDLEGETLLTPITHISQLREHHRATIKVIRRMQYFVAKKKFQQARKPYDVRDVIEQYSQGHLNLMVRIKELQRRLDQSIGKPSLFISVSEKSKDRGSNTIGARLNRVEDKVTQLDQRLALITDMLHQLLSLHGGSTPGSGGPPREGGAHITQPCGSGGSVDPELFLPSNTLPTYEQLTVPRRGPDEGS
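Schedule – 37 °C overnight plating, 90-min dark dye load, 20-min compound pretreatment · System – stable KCNQ1 CHO-K1 line · Probe or stimulus – thallium- and potassium-containing depolarizing buffer · Measured by – kinetic FluxOR fluorescence, 10 s baseline plus 110 s post-stimulus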
KCNQ1 block: inhibitors of human KCNQ1 channel, primary screen, cell-based, thallium flux, high-throughput; Potassium voltage-gated channel subfamily KQT member 1 (Homo sapiens), P51787; CHO-K1 KCNQ1, FluxOR thallium flux fluorescence; active compounds read high; B-score at 10 µM; actives 1.3% (n = 310,000);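 active = compounds whose thallium flux B-score, printed positive for inhibition, exceeds three library SD while starting fluorescence stays within three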;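 note: channel opened by potassium depolarization with thallium stimulus after 20 min compound exposure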
KCNK9 inh: KCNK9 potassium channel inhibitors, primary screen, HEK293 cells, thallium flux; Potassium channel subfamily K member 9 (Homo sapiens), Q9NPC2; FluxOR thallium flux fluorescence; active compounds read low; B-score at 10 µM; actives 1.2% (n = 310,000);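 active = ratio B-score over 3 SD below the library mean, with starting fluorescence within 5 SD of its mean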;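 note: negative B-score means less thallium flux so channel inhibition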
Kir21 inh: inhibitors of mouse Kir2.1 inward-rectifier potassium channel; Inward rectifier potassium channel 2 (Mus musculus), P35561; HEK293-Kir2.1, FluxOR thallium flux fluorescence; active compounds read low; B-score at 10 µM; actives 0.85% (n = 310,000); AID 1672, 2009;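 active = fluorescence ratio B-score at or below minus 3 SD of library scores, with starting-brightness B-score within 2 SD, cut at about -4.2 in these data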;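 note: channel flux triggered by added potassium and thallium sulfate stimulus; B-score of peak minus minimum fluorescence over baseline after thallium stimulus; more negative B-score means stronger Kir2.1 block with less thallium influx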
KCNQ1 block val: KCNQ1 potassium channel inhibitors, confirmation, cell-based, Tl flux, duplicate; AID 588353, 2011; KCNQ1 cell line, FluxOR thallium flux fluorescence; inhibition, % at 10 µM; actives 93% (n = 1,600); shares compounds with KCNQ1 block;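 active = primary screen active, with duplicate mean exceeding buffer control mean plus 3 SD of buffer wells, cut at about 28% in these data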
CHO Tl flux: thallium flux effects in parental CHO cells, counter-screen for KCNQ1 inhibitor project, cell-based, Tl flux. shares compounds with KCNQ1 block. parental CHO-K1, FluxOR thallium flux fluorescence ratio; active compounds read low; zero means no signal rise above baseline. fluorescence ratio (Tl flux) at 10 µM. actives 21% (n = 1,600). AID 588366, 2011;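 active = mean of duplicate thallium-flux fluorescence ratios in parental host cells more than 5 SD below the buffer control mean, cut at about 0.38 in these data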;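 note: ratio is peak minus minimum fluorescence divided by baseline fluorescence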
KCNQ1 APC inh: KCNQ1 channel inhibitors, confirmation, orthogonal assay, cell-based, automated electrophysiology | KCNQ1-CHO cells, automated patch clamp current | actives 20% (n = 490) | AID 624120, 2012 | calls only at 10 µM | shares compounds with KCNQ1 block;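 active = KCNQ1 current drop exceeding 3 SD of negative control wells, seen in both duplicate runs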;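 note: steady state current during a 2 s step from -80 to +40 mV; negative values mean current inhibition and positive values mean potentiation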
KCNQ2 inh: KCNQ2 channel inhibition, selectivity assay for KCNQ1 inhibitor project, cell-based; actives 71% (n = 1,600); shares compounds with KCNQ1 block; inhibition, % at 10 µM; KCNQ2 cells, FluxOR thallium flux fluorescence;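 active = mean percent inhibition of the KCNQ2 thallium signal more than 5 SD above the buffer-only control wells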;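 note: KCNQ2 expressed in CHO cells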
KCNQ1 KCNE1 spec: KCNQ1/KCNE1 channel inhibition, selectivity assay for KCNQ1 inhibitor project, CHO-K1 cells, thallium flux, FluxOR; shares compounds with KCNQ1 block; FluxOR thallium flux fluorescence; inhibition, % at 10 µM; actives 77% (n = 1,600);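 active = mean percent inhibition of duplicate wells above the buffer-only control mean plus 3 SD of those controls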
A number is an active result; 0 = inactive; - = no result given; + = active, no number. This is a sample that favours compounds with a hit; in the whole collection about 3.7% have one here.

SMILES | hERG rescue | KCNK3 inh | KCNQ1 act | KCNQ1 block | KCNK9 inh | Kir21 inh | KCNQ1 block val | CHO Tl flux | KCNQ2 inh | KCNQ1 KCNE1 spec | others
Cn1c(SCC(=O)NCc2ccccc2)ncc(C(=O)Nc2ccccc2)c1=O | 0 | 0 | 0 | 0 | 0 | 0 | - | - | - | -
N#Cc1ccc(NC(=S)Nc2ccccc2)cc1 | 0 | 0 | 0 | 7 | 0 | 0 | 0 | 0 | 0 | 56%
COC(=O)c1cc(OC)c(OC)cc1NC(=S)Nc1cccc(Cl)c1 | 0 | 0 | 0 | 7 | 0 | 0 | 59.5 | 0 | 0 | 0
COC(=O)CSC1=NS(=O)(=O)c2ccccc21 | 0 | 0 | 0 | 8 | 0 | -5.8 | 100 | 0.38 | 98% | 141%
Cc1ccccc1Nc1cc(C)c2c(O)cccc2n1 | 0 | 0 | 0 | 7 | 0 | -7.18 | 31.0 | 0 | 71.3% | 0
COc1ccc(Nc2nc(-c3cccs3)nc3ccccc23)c(OC)c1 | 0 | 0 | 0 | 8 | 0 | 0 | 132.5 | 0.326 | 131.3% | +
Cc1cccc(-c2c3c(=O)n(C)c(=O)n(C)c3cn2-c2ccc(O)cc2)c1 | 0 | 0 | 0 | 6 | 0 | 0 | 76.0 | 0 | 0 | 95.5%
COc1ccc(NC(=O)c2cc(-c3cc(C)cc(C)c3O)n[nH]2)cc1Cl | 0 | -9.16 | 0 | 8 | 0 | 0 | 168.5 | 0.272 | 114.0% | +
CN(C(=O)c1ccc(C#N)cc1)c1nnc(-c2cnccn2)s1 | 0 | 0 | 0 | 0 | 0 | 0 | - | - | - | -
CCOC(=O)C(C)On1c(-c2cccc(Cl)c2)nc2ccc([N+](=O)[O-])cc21 (centres undefined) | 0 | 0 | 0 | 15 | 0 | 0 | 154 | 0.34 | 131% | +
Cc1ccc(S(=O)(=O)N(C)c2ccc(C)c([N+](=O)[O-])c2)cc1 | 0 | 0 | 0 | 0 | 0 | 0 | - | - | - | -
CCc1c(O)nc(SCC(=O)Nc2nc3ccccc3s2)n(C2CCCCC2)c1=O | 0 | 0 | 0 | 7 | 0 | 0 | 0 | 0 | 0 | 0
COc1cccc(CNC(=O)c2nnn(CC(=O)Nc3cccc(C)c3)c2N)c1 | 0 | 0 | 0 | 0 | 0 | 0 | - | - | - | -
CC(Sc1nnc(-c2cccnc2)o1)C(=O)NC1CCCC1 (centres undefined) | - | 0 | - | - | - | - | - | - | - | -
Cc1ccc(C(=O)Nc2ccc(N3CCN(C(=O)c4cccs4)CC3)cc2)c(Cl)c1 | 0 | 0 | 0 | 0 | 0 | 0 | - | - | - | -
O=C(c1ccc2ncsc2c1)N1CCN(c2cccc(C(F)(F)F)c2)CC1 | - | 0 | - | - | - | - | - | - | - | -
Clc1ccc(-c2csc(N3CCCCCC3)n2)cc1 | 0 | 0 | 0 | 8 | 0 | 0 | 123.0 | 0 | 80.7% | 139.5% | KCNQ1 APC inh=0
CCOc1ccc(-n2c(=S)sc3c(=O)[nH]c(SCC(=O)C(C)(C)C)nc32)cc1 | 0 | 0 | 0 | 6 | 0 | 0 | 92 | 0 | 0 | 60% | KCNQ1 APC inh=+
CC(=O)Nc1cccc(NC(=S)Nc2ccc(F)c(Cl)c2)c1 | 0 | 0 | 0 | 8 | 0 | 0 | 61 | 0 | 0 | 0
CN(C)CCNC(=O)c1ccc(Sc2ccc(Br)cc2)c([N+](=O)[O-])c1 | 0 | 0 | 0 | 15 | 0 | 0 | 0 | 0 | 0 | 0
Cc1ccc(S(=O)(=O)N(CC(=O)N=Nc2c(O)[nH]c3ccccc23)c2cccc(C)c2)cc1 | 0 | 0 | 0 | 7 | 0 | 0 | 76.5 | 0 | 80.3% | 129.5%
COc1ccc(-c2csc3ncnc(N4CCN(S(=O)(=O)c5ccc(C(C)=O)cc5)CC4)c23)cc1 | 0 | 0 | 0 | 8 | 0 | 0 | 67 | 0 | 89% | 36%
COc1ccc(-c2csc(NC(=O)c3ccccc3NS(=O)(=O)c3ccc(F)c(F)c3)n2)cc1 | 0 | 0 | 0 | 6 | -6.78 | 0 | 63.5 | 0 | 0 | 91.5%
CCCC(C(=O)Nc1ccc(S(=O)(=O)N2CCCC2)cc1)c1ccccc1 (centres undefined) | 0 | 0 | 0 | 0 | 0 | 0 | - | - | - | -
CSc1nc2c(c(=O)[nH]1)C(c1ccc(C(F)(F)F)cc1)CC(=O)N2 (centres undefined) | 0 | 0 | 0 | 0 | 0 | 0 | - | - | - | -
SMILES | hERG rescue | KCNK3 inh | KCNQ1 act | KCNQ1 block | KCNK9 inh | Kir21 inh | KCNQ1 block val | CHO Tl flux | KCNQ2 inh | KCNQ1 KCNE1 spec | others
CN1CCN(C2=Cc3ccc(Cl)cc3Sc3ccc(F)cc32)CC1 | 0 | 0 | 0 | 6 | 0 | 0 | 173.0 | 0 | 116.0% | 188.5% | KCNQ1 APC inh=0
O=C(CSc1ccc(-c2ccncc2)nn1)N1CCCCC1 | 0 | 0 | 0 | 0 | 0 | 0 | - | - | - | -
COc1ccccc1-n1c(CNC(=O)c2ccco2)nnc1SCC(=O)Nc1nccs1 | 0 | 0 | 0 | 0 | 0 | 0 | - | - | - | -
COc1ccc(C(c2c(O)ccc3ccccc23)N2CCOCC2)c(OC)c1 (centres undefined) | 0 | 0 | 0 | 7 | 0 | 0 | 113.0 | 0.349 | 108.3% | 141.5%
O=C(Nc1cccc(Cl)c1)Nc1ccc2nccnc2c1 | 0 | 0 | 0 | 7 | 0 | 0 | 98.5 | 0 | 92.0% | 100.5% | KCNQ1 APC inh=0
NC(=O)CC(NC(=O)Cc1ccc(Br)cc1)c1ccc(N2CCC(N3CCCCC3)CC2)c([N+](=O)[O-])c1 (centres undefined) | 0 | 0 | 0 | 0 | 0 | 0 | - | - | - | -
CC1CCN(C(=O)Nc2ccc3nsnc3c2)CC1 | 0 | 0 | 0 | 0 | 0 | 0 | - | - | - | -
ON=C(CCc1ccccc1)CCc1ccccc1 | - | 0 | - | - | - | - | - | - | - | -
CCN(CC)c1nc(-c2ccccc2)ncc1S(=O)(=O)c1ccc(C)cc1 | 0 | 0 | 0 | 6 | 0 | 0 | 83.5 | 0 | 80.3% | 130.5%
CC(C)(C)C1CCC2(CC1)C(C#N)=C(SCC(=O)NC1CCCCC1)NC(=O)C2C#N (centres undefined) | 0 | 0 | 0 | 9 | 0 | 0 | 71.5 | 0 | 72.0% | 0
